Data set [1] concerns the target T1, Autotaxin (Mus musculus, UniProt Q9R1E6). Put plainly: Inhibition of mouse ATX-beta using LPC 16:0 as substrate by Amplex Red PLD assay.
For data set [2], the target named is T1, Autotaxin. Put plainly: Inhibition of mouse ATX-beta using LPC 18:0 as substrate by Amplex Red PLD assay.
Data set [3] deals with T1, Autotaxin. Put plainly: Inhibition of recombinant mouse ATX expressed in HEK293 cells using FS3 as substrate preincubated for 15 mins followed by substrate addition measured after 30 mins.
The target in data set [4] is T1, Autotaxin. Put plainly: Inhibition of recombinant mouse ATX expressed in HEK293 cells using LPC 17:0 as substrate after 30 mins by LC-MS/MS method.
A further data set is filed under the species Rattus norvegicus. The data set is described as follows: animal or person. Particulars: Lewis, po, 4 h, read-out: INH.
For data set [5], the system named is Mus musculus. Put plainly: Antifibrotic activity in BLM-induced C57BL/6 mouse pulmonary fibrosis model assessed as improvement in lung architecture at 30 mg/kg, ip qd administered 15 days starting 1 day prior to BLM installation by hematoxylin/eosin staining-based microscopic method. The format is functional, organism-based. The method in brief: (§1)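 Bleomycin model: mice 8–10 weeks, 0.01 U orotracheal bleomycin on day 0, 30 mg/kg ip daily from day −1 to 14 (PBS/5% Tween 80 vehicle), killed day 15. Lungs were fixed in 10% neutral buffered formalin, paraffin-embedded, cut at 4 μm and H&E-stained. Sections were examined by light microscopy at ×100–×300.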

Data set [6] has as its system Mus musculus. Put plainly: Antifibrotic activity in BLM-induced C57BL/6 mouse pulmonary fibrosis model assessed as decrease in soluble collagen concentration in bronchoalveolar lavage fluid at 30 mg/kg, ip qd administered 15 days starting 1 day prior to BLM installation by Sirius Red assay. The data set is classed as functional, organism-based. A digest of the protocol: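 Day-15 BALF from bleomycin-challenged mice given ip drug at 30 mg/kg daily from day −1 to 14. BALF (100 μL) was diluted in 1 mL 0.5 M acetic acid, mixed with an equal volume of Sirius Red (120 μg/mL in 0.5 M acetic acid) and held 30 min at room temperature. After centrifugation, supernatant A540 was read against a rat-tail collagen I standard (0–500 μg/mL).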

Data set [7] deals with Mus musculus. Put plainly: Antifibrotic activity in BLM-induced C57BL/6 mouse pulmonary fibrosis model assessed as decrease in fibrotic lesions at 30 mg/kg, ip qd administered 15 days starting 1 day prior to BLM installation by hematoxylin/eosin staining-based microscopic method. The format is functional, organism-based. The method in brief: as §1
The subject of data set [8] is Mus musculus. Put plainly: Antifibrotic activity in BLM-induced C57BL/6 mouse pulmonary fibrosis model assessed as decrease in ATX activity in bronchoalveolar lavage fluid at 30 mg/kg, ip qd administered 15 days starting 1 day prior to BLM installation by TOOS activity assay. The data set is classed as functional, organism-based. The method in brief:
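Male and female C57BL/6 mice (8–10 weeks) got 0.01 U bleomycin in 50 μL saline orotracheally on day 0. Dosing was 30 mg/kg ip once daily from day −1 to 14 in PBS/5% Tween 80 (n = 10). Lungs were lavaged three times with 1 mL saline on day 15. BALF lysoPLD activity was measured by TOOS assay (nmol/min/mL). Means ± SE.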

The subject of data set [9] is Mus musculus. The data set is described as follows: Antifibrotic activity in BLM-induced C57BL/6 mouse pulmonary fibrosis model assessed as decrease in contiguous fibrotic walls at 30 mg/kg, ip qd administered 15 days starting 1 day prior to BLM installation by hematoxylin/eosin staining-based microscopic method. The format is functional, organism-based. A digest of the protocol: as §1

A short description of data set [10]: Plasma concentration in BLM-induced C57BL/6 mouse pulmonary fibrosis model at 30 mg/kg, ip qd administered 15 days starting 1 day prior to BLM installation measured 1 hr post last dose by LC-MS/MS method. The data set is classed as ADME, organism-based. The method in brief:
(§2)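 Bleomycin-challenged C57BL/6 mice received 30 mg/kg ip daily from day −1 to 14. Blood was taken 1, 3 and 6 h after the last dose into EDTA (pH 8, final 50 mM). It was centrifuged at 2000g for 20 min at 4 °C, and plasma was stored at −80 °C. Plasma drug levels were quantified by LC–MS/MS (ng/mL).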

The test system of data set [11] is Mus musculus. The data set is described as follows: Antifibrotic activity in BLM-induced C57BL/6 mouse pulmonary fibrosis model assessed as decrease in inflammatory cell influx in bronchoalveolar lavage fluid at 30 mg/kg, ip qd administered 15 days starting 1 day prior to BLM installation by trypan blue assay relative to control. The format is functional. Also on record: scale not given: the % may be the effect or the level left. The method in brief:
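Mice (C57BL/6, 8–10 weeks) had orotracheal bleomycin 0.01 U on day 0 and ip dosing at 30 mg/kg daily from day −1 to 14, n = 10. On day 15, lungs were lavaged 3 × 1 mL 0.9% NaCl. BALF was spun at 1200 rpm for 10 min, and pellet cells were counted with 0.4% trypan blue (×10^5 cells/mL). Means ± SE.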

A further data set relates to Plasma. The data set is described as follows: Plasma concentration in BLM-induced C57BL/6 mouse pulmonary fibrosis model at 30 mg/kg, ip qd administered 15 days starting 1 day prior to BLM installation measured 3 to 6 hrs post last dose by LC-MS/MS method. The settings on record: in vivo. The data set is classed as ADME, organism-based. The method in brief:
as §2

Data set [12] relates to Mus musculus. Put plainly: Antifibrotic activity in BLM-induced C57BL/6 mouse pulmonary fibrosis model assessed as decrease in total protein concentration in bronchoalveolar lavage fluid at 30 mg/kg, ip qd administered 15 days starting 1 day prior to BLM installation by Bradford protein assay relative to control. The format is functional, organism-based. A digest of the protocol: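 BALF total protein was measured after orotracheal bleomycin (0.01 U, day 0) and 30 mg/kg ip daily dosing from day −1 to 14. Lavage was done on day 15 with 3 × 1 mL saline, and the supernatant was stored at −80 °C. OD readings were converted to mg/mL using a BSA standard curve (0–2 mg/mL). Means ± SE, paired t test.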

Active and inactive are the calls of the source. No cut-off for these calls is given here.

The text below walks through data of ChEMBL document CHEMBL4043308 (J Med Chem, 2018).

Turning to `O=C(CCCCC(=O)Nc1ccc(B(O)O)cc1)Nc1ccccc1`, the IC50 – broadly, the concentration that gives 50% inhibition – on Autotaxin [1] was found to be 0.7 µM; against Autotaxin [2], 4 µM.
Compound `CCCCCCCCCC(=O)Nc1ccc(CC(=O)NO)cc1` yielded a concentration for half-maximal inhibition (IC50) against Autotaxin [1] above 5 µM.
Take `COC(=O)[C@H](CCCC(=O)NO)NC(=O)CCCCC(=O)Nc1ccccc1`: the IC50 against Autotaxin [1] was 0.05 µM.
In the case of `CCCCCCCCc1ccc(C(=O)Nc2ccc(CC(=O)NO)cc2)cc1`, at Autotaxin [1], the IC50 was above 5 µM.
Consider `COC(=O)[C@H](CCC(=O)NO)NC(=O)CCCCC(=O)Nc1ccc(OC)cc1`, for which, on Autotaxin [1], the IC50 worked out at 4.5 µM.
On Autotaxin [1], `O=C(O)Cc1ccc(NC(=O)CCCCC(=O)Nc2ccccc2)cc1` had an IC50 above 5 µM.
The compound `O=C(Cc1ccc(NC(=O)CCCCC(=O)Nc2ccccc2)cc1)NO` yielded an IC50 at Autotaxin [2] of 0.2 µM.
Regarding `COC(=O)[C@H](CCC(=O)NO)NC(=O)CCCCNC(=O)c1ccccc1`, the IC50 against Autotaxin [1] is above 5 µM.
On the same count and under the same terms, the result for `COC(=O)[C@H](CCC(=O)NO)NC(=O)CCCCC(=O)Nc1ccc(F)cc1` reads above 5 µM.
Compound `COC(=O)[C@H](CCCC(=O)NO)NC(=O)CCCCCCc1ccccc1` returned an IC50 at Autotaxin [1] above 5 µM.
`CCOc1ccc(NC(=O)CCCCC(=O)N[C@@H](CCC(=O)NO)C(=O)OC)cc1` returned an IC50 against Autotaxin [1] above 5 µM.
With `O=C(CCN1CCN(C(=O)OCc2cc(Cl)cc(Cl)c2)CC1)c1ccc2[nH]c(=O)oc2c1`, the 50% inhibitory concentration (IC50) was found to be 0.0028 µM at Autotaxin [3] and 0.0017 µM at Autotaxin [4]. Moreover, the inhibition in vivo at 30 mg/kg in the data set listed under Rattus norvegicus is above 95%.
Turning to `COC(=O)[C@H](CCC(=O)NO)NC(=O)CCCCC(=O)Nc1ccccc1`, the midpoint of inhibition against Autotaxin [1], the IC50, lay at 0.4 µM.
As to `O=C(CCCCC(=O)Nc1ccc(CC(=O)C(F)(F)C(F)(F)F)cc1)Nc1ccccc1`, the half-maximal inhibitory concentration (IC50) against Autotaxin [1] worked out at 3 µM; against Autotaxin [2], 0.5 µM.
With `CCCC[C@@H](CCCC(=O)NO)NC(=O)CCCCC(=O)Nc1ccccc1`, the outcome with Mus musculus [5], in the data set with Mus musculus [6], in the data set with Mus musculus [7], in the data set on Mus musculus [8], with Mus musculus [9] and in the data set with Mus musculus [12] was Active. Further, the concentration at 1 h in [10] turned out to be 70 ng/mL. Further, the Activity in the data set on Mus musculus [11] is 50%. The compound also came in with a Cp with Plasma of 35 ng/mL.
On to `O=C(CC[C@H](NC(=O)CCCCC(=O)Nc1ccccc1)C(=O)NO)NO`, for which the IC50 against Autotaxin [1] was above 5 µM.
For `O=C(Cc1ccc(NC(=O)CCCCNC(=O)c2ccc(F)cc2)cc1)NO`, the IC50 against Autotaxin [1] is above 5 µM.
The same measure, in the same setting: for `O=C(Cc1ccc(NC(=O)CCCCc2ccc(-c3ccccc3)cc2)cc1)NO` the value was above 5 µM.
